{"source": "paper PMC10962727", "about": "(PNAS Nexus, 2024)", "key": {"Pharmacokinetics in mice": {"assay": "Pharmacokinetics in mice", "assay_type": "in vivo", "details": "female, CD1, mouse, plasma, po, 20 mg/kg", "outline": "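Female CD1 mice and male beagle dogs received test compound orally in 0.5% methylcellulose:0.5% Tween-80 or intravenously in saline, both at 5 mL/kg. After oral dosing, plasma concentrations were measured at 30 min, 1 h, 3 h, 8 h and 24 h.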"}, "MST1 [1]": {"biological_target": "T1, MST1 (Homo sapiens, UniProt Q13043)", "T1 sequence (Q13043 1-487)": "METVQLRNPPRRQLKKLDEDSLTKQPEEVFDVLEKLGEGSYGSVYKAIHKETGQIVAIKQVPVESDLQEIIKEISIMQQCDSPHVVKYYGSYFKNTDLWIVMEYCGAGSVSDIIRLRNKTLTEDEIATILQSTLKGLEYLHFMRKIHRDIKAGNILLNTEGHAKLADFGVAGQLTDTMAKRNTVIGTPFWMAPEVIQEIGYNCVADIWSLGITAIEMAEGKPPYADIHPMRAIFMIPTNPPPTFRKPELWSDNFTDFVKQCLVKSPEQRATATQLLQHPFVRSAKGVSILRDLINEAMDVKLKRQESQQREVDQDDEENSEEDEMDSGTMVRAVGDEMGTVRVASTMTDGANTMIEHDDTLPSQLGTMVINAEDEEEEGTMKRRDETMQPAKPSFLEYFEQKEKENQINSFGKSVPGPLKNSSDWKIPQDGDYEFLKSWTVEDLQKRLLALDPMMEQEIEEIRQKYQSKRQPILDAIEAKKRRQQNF", "details": "high-throughput MST1 inhibition screen ref 16, 17; cited from earlier work"}, "MST1/2": {"test_system": "MST1/2", "details": "cited from earlier work"}, "MST1 [2]": {"biological_target": "T1, MST1", "assay": "MST1 inhibition", "assay_type": "biochemical", "details": "vs neratinib"}, "EGFR": {"biological_target": "EGFR (Homo sapiens, UniProt P00533)", "sequence (P00533 25-1210)": "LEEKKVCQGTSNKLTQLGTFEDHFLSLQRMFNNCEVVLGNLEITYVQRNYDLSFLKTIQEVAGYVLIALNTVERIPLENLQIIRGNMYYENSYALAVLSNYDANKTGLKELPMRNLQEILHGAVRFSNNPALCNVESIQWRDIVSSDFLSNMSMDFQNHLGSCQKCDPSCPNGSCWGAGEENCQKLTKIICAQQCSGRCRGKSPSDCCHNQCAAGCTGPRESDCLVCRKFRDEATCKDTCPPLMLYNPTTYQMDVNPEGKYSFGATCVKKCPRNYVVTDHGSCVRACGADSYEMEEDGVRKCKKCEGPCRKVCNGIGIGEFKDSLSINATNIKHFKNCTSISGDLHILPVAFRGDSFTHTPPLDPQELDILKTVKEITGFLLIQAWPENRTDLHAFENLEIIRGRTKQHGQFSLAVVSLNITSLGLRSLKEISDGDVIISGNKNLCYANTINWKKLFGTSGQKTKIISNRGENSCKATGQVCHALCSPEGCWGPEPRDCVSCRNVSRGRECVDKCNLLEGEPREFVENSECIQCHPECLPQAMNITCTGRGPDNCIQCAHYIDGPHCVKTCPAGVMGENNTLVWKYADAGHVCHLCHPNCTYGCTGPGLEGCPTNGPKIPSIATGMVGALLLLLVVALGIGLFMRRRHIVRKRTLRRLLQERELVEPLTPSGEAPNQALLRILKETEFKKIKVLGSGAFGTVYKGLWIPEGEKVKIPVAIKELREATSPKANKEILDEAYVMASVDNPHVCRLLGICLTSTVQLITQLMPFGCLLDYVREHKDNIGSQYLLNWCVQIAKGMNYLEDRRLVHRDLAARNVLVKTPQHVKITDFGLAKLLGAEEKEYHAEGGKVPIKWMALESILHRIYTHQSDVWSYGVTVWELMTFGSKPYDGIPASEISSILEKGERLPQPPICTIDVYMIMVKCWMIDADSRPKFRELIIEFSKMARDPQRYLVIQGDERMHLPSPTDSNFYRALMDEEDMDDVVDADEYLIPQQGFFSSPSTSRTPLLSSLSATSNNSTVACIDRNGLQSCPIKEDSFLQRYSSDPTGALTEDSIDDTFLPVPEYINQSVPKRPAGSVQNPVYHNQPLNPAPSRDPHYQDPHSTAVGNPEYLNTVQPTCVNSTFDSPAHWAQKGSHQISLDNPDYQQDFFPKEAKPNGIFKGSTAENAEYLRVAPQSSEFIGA", "assay": "EGFR inhibition", "assay_type": "biochemical"}}}
{"compound": "CCOc1cc2ncc(C#N)c(Nc3ccc(OCc4ccccn4)c(Cl)c3)c2cc1NC(=O)/C=C/CN(C)C", "note": "[Neratinib]", "values": [{"measurement": "AUC(0-t)", "setting": "Pharmacokinetics in mice", "result": 3120, "unit": "ng·h/mL"}, {"measurement": "Cmax", "setting": "Pharmacokinetics in mice", "result": "342 ± 152", "unit": "ng/mL"}, {"measurement": "MRT", "setting": "Pharmacokinetics in mice", "result": "5.4 ± 1.3", "unit": "h"}, {"measurement": "Tmax", "setting": "Pharmacokinetics in mice", "result": "4 ± 3", "unit": "h"}, {"measurement": "MST1 inhibitory activity (in words)", "setting": "MST1 [1]", "result": "high MST1 inhibitory activity"}]}
{"compound": "XMU-MP-1", "values": [{"measurement": "MST1/2 inhibition (in words)", "setting": "MST1/2", "result": "selective MST1/2 inhibition"}]}
{"compound": "CCOc1cc2ncc(C#N)c(Nc3ccc(OCc4ccccn4)c(Cl)c3)c2cc1NC(=O)CCCN(C)C", "note": "[mBNB885]", "values": [{"measurement": "MST1 activity (in words)", "setting": "MST1 [2]", "result": "preserved MST1 activity"}, {"measurement": "fold reduction in potency toward EGFR / EGFR inhibition", "setting": "EGFR; compared with preceding/parent compound", "result": 5, "unit": "fold"}, {"measurement": "IC50", "setting": "EGFR; read-out: EGFR IC50", "result": 1.42, "unit": "nM"}]}
